# Experimental data pooled from the literature.
# Lines come from different studies, so protocols differ.
# Target: Cholecystokinin receptor type A (CCKAR, Homo sapiens, UniProt P32238)
# One construct used (P32238 1-428): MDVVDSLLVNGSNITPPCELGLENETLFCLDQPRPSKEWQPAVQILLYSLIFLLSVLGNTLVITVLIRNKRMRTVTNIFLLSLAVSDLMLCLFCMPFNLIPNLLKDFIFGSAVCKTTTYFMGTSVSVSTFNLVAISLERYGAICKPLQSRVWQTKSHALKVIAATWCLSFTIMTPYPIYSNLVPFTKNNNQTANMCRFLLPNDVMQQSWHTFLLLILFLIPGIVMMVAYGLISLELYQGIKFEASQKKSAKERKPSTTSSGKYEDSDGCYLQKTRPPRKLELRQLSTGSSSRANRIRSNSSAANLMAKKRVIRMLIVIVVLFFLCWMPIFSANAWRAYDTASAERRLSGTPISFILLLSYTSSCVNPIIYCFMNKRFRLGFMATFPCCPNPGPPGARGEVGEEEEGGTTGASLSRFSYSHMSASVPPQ
Compound,observed,technique,concentration,quantity,value
CN(CCN1CCC(OC(=O)Nc2ccccc2-c2ccccc2)CC1)C(=O)c1ccc(CN2CCC(C(N)=O)CC2)cc1,ligand displacement,radioligand,1 µM,inhibition,2%
C[C@H](C(=O)N[C@H]1COc2ccccc2[C@@H]1S(C)(=O)=O)c1ccc(F)cc1,cell-free assay,,10 µM,inhibition,-11%
Nc1ncc(-c2nc(N3CCOCC3)nc(N3CCOCC3)n2)c(C(F)F)n1,cell-free assay,,10 µM,remaining signal,118%
c1ccc(C(NCCNC(c2ccccc2)c2ccccc2)c2ccccc2)cc1,cell-free assay,,10 µM,inhibition,7%
COc1ccc(S(=O)(=O)N2CCCCC2)cc1C,ligand displacement,radioligand,10 µM,inhibition,< 30%
CCN(CC)CCCC[C@H](NC(=O)[C@H](CC(C)C)NC(=O)[C@H](C)NC(=O)[C@H](Cc1ccccc1)NC(=O)c1ccc(C(C)(C)C)cc1)C(=O)N[C@@H](CO)C(=O)OC,ligand displacement,radioligand,10 µM,remaining binding,67.2%
O=C(Nc1cccnn1)N1CCN([C@@H]2CCOc3cc(C(F)(F)F)ccc32)CC1,cell-free assay,,20 µM,inhibition,20%
Clc1ccc2c(C3CCN(CCc4c[nH]c5ccccc45)CC3)c[nH]c2c1,ligand displacement,radioligand,10 µM,inhibition,25%
Cc1ncc(C)n2nc(/C=C/c3nc(N4CCCC4)cc(N4CCOCC4)n3)nc12,ligand displacement,,10 µM,inhibition,-33%
